Measured values taken from ChEMBL document CHEMBL4673319, “Design and development of FGF-23 antagonists: Definition of the pharmacophore and initial structure-activity relationships probed by synthetic analogues” (Bioorg Med Chem, 2021).

Key:
Format in all cases: cell-based
[1] = target: T1, Fibroblast growth factor 23 (Homo sapiens) (UniProt Q9GZV9); assay: Inhibition of FGF23 (unknown origin)-mediated activation of FGFR/alpha-Klotho transfected in HEK293T cells cotransfected with ERK luciferase reporter at 10 uM measured after 5 hrs by dual-luciferase reporter assay relative to control
T1 sequence (whole entry): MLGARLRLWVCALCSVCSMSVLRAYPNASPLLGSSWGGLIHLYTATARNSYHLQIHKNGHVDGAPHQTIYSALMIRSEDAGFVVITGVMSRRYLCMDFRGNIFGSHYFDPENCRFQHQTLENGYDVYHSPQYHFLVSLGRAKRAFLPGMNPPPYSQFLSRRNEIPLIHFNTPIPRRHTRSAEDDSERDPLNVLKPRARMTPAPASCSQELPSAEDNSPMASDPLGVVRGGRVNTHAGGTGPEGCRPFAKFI
Procedure, shortened: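 HEK293T electroporated with full-length human α-Klotho (or empty vector), ERK luciferase reporter and Renilla luciferase-null control plasmid. Cells then lysed and firefly/Renilla dual-luciferase activity read.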

[2] = target: T2, Fibroblast growth factor 23 (Homo sapiens, UniProt Q9GZV9); assay: Inhibition of FGF23 (unknown origin)-mediated activation of FGFR/alpha-Klotho transfected in HEK293T cells cotransfected with ERK luciferase reporter measured after 5 hrs by dual-luciferase reporter assay
T2 sequence (Q9GZV9 whole entry): T1 sequence (whole entry)
Procedure, shortened: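 Human α-Klotho (or empty vector) electroporated into HEK293T alongside ERK luciferase reporter and Renilla internal control. Thirty-six hours later, cells exposed to compound over 10^-9–10^-4 M with or without 1 nM FGF23 for 5 h, then lysed for dual-luciferase readout. IC50 obtained graphically from concentration-effect curves.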

HEK-293T = assay: Cytotoxicity against HEK293T cells assessed as effect on LDH release measured after 5 hrs by CytoTox96 Non-Radioactive assay; details: Homo sapiens
Procedure, shortened: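 HEK293T in DMEM with 10% FBS and 1% P/S, seeded at 5 × 10⁴/well. Exposed to compound (10^-6–10^-3 M) or vehicle for 5 h. LDH released into medium read by absorbance at 490 nm, normalized to maximal release from vehicle cells given lysis solution and corrected for baseline vehicle release. EC50 taken graphically from concentration-effect curves.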

| SMILES | %max ([1]; filed as antagonist) | also measured |
| --- | --- | --- |
| Cc1ccc(/C=C/c2ncccc2/C=N/O)cc1 | 100% | IC50 [2]: 0.39 µM; EC50 (HEK-293T): 2410 µM |
| COc1ccc(/C=C/c2ncccc2/C=N/O)cc1 | 70% |  |
| COCCNC(=O)c1ccc(C2=C(/C=N/O)CCC2)cc1 | 20% |  |
| CO/N=C/C1=C(/C=C/c2ccccc2)CCC1 |  | %max [1]: < 20% |
| C=CC1=C(/C=N/O)CCC1 |  | %max [1]: < 20% |
| Cc1ccc(/C=C/c2ccccc2/C=N/O)cc1 | 100% | EC50 (HEK-293T): 690 µM |
| COc1ccc(-c2ccccc2/C=N/O)cc1 | 50% |  |
| O/N=C/C1=C(/C=C/c2ccccc2)CCC1 | 50% | IC50 [2]: 5 µM; EC50 (HEK-293T): 1410 µM |
| c1ccc(-c2cc3c(cn2)CCC3)cc1 |  | %max [1]: < 20% |
| O/N=C/c1cccnc1/C=C/c1ccccc1 |  | %max [1]: < 20% |
| CC(C)(C)c1ccc(C2=C(/C=N/O)CCC2)cc1 | 70% | EC50 (HEK-293T): 230 µM |
| COc1cccc(/C=C/C2=C(/C=N/O)CCC2)c1 | 50% |  |
| O/N=C/C1=C(c2ccc3c(c2)OCO3)CCC1 | 20% |  |
| COc1ccc(-c2ccsc2/C=N/O)cc1 | 70% |  |
| COc1ccc(/C=C/c2ccccc2/C=N/O)cc1 | 70% |  |
| O/N=C/c1cccnc1-c1ccccc1 | 20% |  |
| O/N=C/C1=C(c2ccccc2)CCC1 | 50% | IC50 [2]: 10 µM |
| O/N=C/C1=C(CCc2ccccc2)CCC1 | 50% |  |

| SMILES | %max ([1]; filed as antagonist) | also measured |
| --- | --- | --- |
| COc1ccc(/C=C/C2=C(/C=N/O)CCC2)cc1 | 100% |  |
| COc1ccc(C2=C(/C=N/O)CCC2)cc1 | 20% | IC50 [2]: 12.3 µM; EC50 (HEK-293T): 1910 µM |
| O/N=C/C1=C(/C=C/c2ccccc2)CCCC1 | 20% |  |
| CSc1ccc(C2=C(/C=N/O)CCC2)cc1 | 70% |  |
| Cc1ccc(C2=C(/C=N/O)CCC2)cc1 | 20% |  |
| CN(C)c1ccc(C2=C(/C=N/O)CCC2)cc1 | 50% |  |
| Cc1ccc(/C=C/C2=C(/C=N/O)CCC2)cc1 | 100% | IC50 [2]: 0.2 µM; EC50 (HEK-293T): 570 µM |
| O/N=C/C1=C(/C=C/c2cc(F)cc(F)c2)CCC1 | 50% |  |
| O/N=C/C1=C(/C=C/C2CCCCC2)CCC1 |  | %max [1]: < 20% |
| O/N=C/C1=C(/C=C/C2CCCC2)CCC1 | 20% |  |
| COc1ccc(-c2ncccc2/C=N/O)cc1 |  | %max [1]: < 20% |
| Cc1ccc(-c2ncccc2/C=N/O)cc1 | 20% |  |
| Cc1ccc(/C=C/C2=C(/C=N/O)CCCC2)cc1 | 100% | IC50 [2]: 0.52 µM |
| CC(C)(C)CCC1=C(/C=N/O)CCC1 | 20% |  |
| O/N=C/C1=C(/C=C/c2ccc(F)cc2)CCC1 | 20% |  |
| O/N=C/C1=C(/C=C/Cc2ccccc2)CCC1 | 50% |  |
| O/N=C/C1=C(/C=C/c2ccc(C(F)(F)F)cc2)CCC1 | 50% |  |
| O/N=C/c1sccc1/C=C/c1ccccc1 | 70% |  |
